# Source: PubChem BioAssay
# Compounds with a hit are over-represented: about 2.3% of the library has one in this group of screens.
# TRPC6 act – activators of mouse TRPC6 channel. B-score at 10 µM. AID 2550. HEK293-TRPC6 membrane potential dye fluorescence; hits give high values. 310,000 tested, 0.13% active. Q61143;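 active = B-score of the integrated fluorescence ratio above library mean plus 3 SD, and starting fluorescence ratio within library mean plus 5 SD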;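 note: higher score means more depolarization so channel activation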
# TRPC6 inhibitor – mouse TRPC6 channel inhibition; B-score at 10 µM; HEK293-TRPC6, membrane potential dye, ACh-evoked depolarization; hits give low values; 310,000 tested, 1.1% active; Q61143; AID 2553;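 active = B-score under library mean minus 3 SD, initial fluorescence not abnormally high, positive integrated signal ratio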;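 note: B-score derived from integrated fluorescence ratio over the kinetic read; more negative B-score means stronger inhibition of depolarization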
# TRPC4 act – TRPC4 (mouse) channel activation | Q9QUQ5 | HEK293 TRPC4beta/mu-opioid, Fluo4 calcium fluorescence; hits give high values | B-score at 10 µM | 310,000 tested, 0.49% active;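 active = B-score above 5 SD of library B-scores, and initial fluorescence ratio not above library mean plus 5 SD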;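 note: positive B-score marks a calcium rise read as TRPC4 activation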
# Target sequence (Q9QUQ5 whole entry, looked up): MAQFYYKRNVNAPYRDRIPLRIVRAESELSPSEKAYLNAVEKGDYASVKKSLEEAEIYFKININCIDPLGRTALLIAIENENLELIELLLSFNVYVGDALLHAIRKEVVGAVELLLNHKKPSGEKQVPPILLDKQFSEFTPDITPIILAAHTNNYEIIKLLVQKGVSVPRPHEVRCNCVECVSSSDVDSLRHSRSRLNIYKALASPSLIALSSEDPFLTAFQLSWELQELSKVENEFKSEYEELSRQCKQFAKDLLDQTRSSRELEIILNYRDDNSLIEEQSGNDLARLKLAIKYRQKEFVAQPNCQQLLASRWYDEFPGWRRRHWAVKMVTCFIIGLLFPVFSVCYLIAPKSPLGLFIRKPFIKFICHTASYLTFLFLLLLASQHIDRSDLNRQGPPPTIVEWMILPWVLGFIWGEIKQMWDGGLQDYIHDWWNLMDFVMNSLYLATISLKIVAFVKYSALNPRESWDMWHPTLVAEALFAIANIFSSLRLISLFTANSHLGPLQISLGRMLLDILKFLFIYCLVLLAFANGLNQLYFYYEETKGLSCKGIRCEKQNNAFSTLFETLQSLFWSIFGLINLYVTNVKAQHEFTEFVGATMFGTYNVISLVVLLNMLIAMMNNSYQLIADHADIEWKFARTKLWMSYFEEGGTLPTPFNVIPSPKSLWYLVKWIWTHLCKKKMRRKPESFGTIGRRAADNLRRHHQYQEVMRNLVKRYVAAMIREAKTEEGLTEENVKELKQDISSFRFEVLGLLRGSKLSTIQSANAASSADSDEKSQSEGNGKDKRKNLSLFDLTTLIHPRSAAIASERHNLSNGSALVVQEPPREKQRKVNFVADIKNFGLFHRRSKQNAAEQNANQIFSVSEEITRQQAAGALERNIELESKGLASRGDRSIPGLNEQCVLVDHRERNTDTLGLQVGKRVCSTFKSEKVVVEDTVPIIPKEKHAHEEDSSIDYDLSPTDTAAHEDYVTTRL
#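 Assay system: HEK293 stable line with TRPC4beta plus mu-opioid receptor. Times: dye 45 min RT, read 110 s. Measured by: kinetic Fluo4 calcium fluorescence. Measure: B score of integrated ratio. Controls: assay buffer as low control, maximal DAMGO as high control.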
# TRPC4 potent – allosteric potentiators of mouse TRPC4 channel; Q9QUQ5; HEK293 TRPC4beta/mu-opioid, DAMGO EC20, Fluo-4 Ca2+ flux; hits give high values; B-score at 10 µM; 310,000 tested, 0.42% active; AID 2227;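 active = B-score of calcium response area above 5 SD of library B-scores, with initial fluorescence ratio within 5 SD of library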;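 note: B-score of integrated fluorescence ratio over time as area under calcium response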
# TRPC4 inh – blocks the mouse TRPC4 cation channel. Q9QUQ5. HEK293 TRPC4beta/mu-opioid, DAMGO-evoked Fluo4 calcium flux; hits give low values. B-score at 10 µM. 300,000 tested, 0.39% active. AID 2247;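 active = B-score over 3 SD under the library average, no early fluorescence shift, positive overall ratio signal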
#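 Material: HEK293 cells with stable TRPC4beta plus mu-opioid receptor expression / Probe or stimulus: DAMGO in two steps, submaximal then maximal / Compound: single concentration per test compound / Technique: kinetic Fluo4 fluorescence imaging of calcium influx / Read-out: per-well B score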
# * hit, by the source's call; i = inactive; . = no result given.
SMILES,TRPC6 act,TRPC6 inhibitor,TRPC4 act,TRPC4 potent,TRPC4 inh
COc1ccccc1C(CCNCc1ccc(N(C)C)cc1)c1ccc(OC(C)C)cc1 (stereo not drawn),i,i,47*,i,i
CC(NCc1ccc(S(N)(=O)=O)cc1)C(=O)Nc1cccc(Cl)c1 (stereo not drawn),i,i,i,i,i
COCC(=O)N1CCC(Oc2ccc(C(=O)NC3CCOC(C)(C)C3)cc2)CC1 (stereo not drawn),i,i,i,i,i
FC(F)(F)c1cnc(-c2cnc(-c3cccnc3)nc2)c(Cl)c1,i,i,i,i,i
CC(C)(C)C(=O)NC(=S)NNC(=O)C(c1ccccc1)c1ccccc1,i,i,304*,i,i
CCN(CC)CCCNC(=O)c1cc2nc(-c3ccccc3)cc(C(F)(F)F)n2n1,i,i,i,11*,i
CC(NCc1cc(Br)ccc1OCC(=O)NCc1ccccc1)c1ccccc1 (stereo not drawn),i,i,61*,i,-8*
OCCC1CN(Cc2cccn2-c2cccnc2)CCN1CCc1ccccc1 (stereo not drawn),i,i,i,i,-5*
CCn1c(C)nc2cc(C(=O)N/N=C/c3ccc(O)c(O)c3O)ccc21,i,i,i,14*,i
Cc1ccc2oc(C(=O)NCC(c3ccco3)N(C)C)c(C)c2c1 (stereo not drawn),i,i,i,i,-6*
O=C(NC1CCCCCC1)c1cc(S(=O)(=O)N2CCOCC2)ccc1F,i,i,i,i,i
CC(=O)Oc1cc2oc(=O)cc(C)c2cc1Cl,i,i,i,i,i
CCN1CCN(C(c2cc3cccc(C)c3[nH]c2=O)c2nnnn2Cc2ccccc2)CC1 (stereo not drawn),i,i,76*,i,i
COC(=O)c1cnc(Oc2c(Cl)cc(N)cc2Cl)cc1C(F)(F)F,i,i,i,22*,i
O=C(NC1CCN(Cc2ccccc2)CC1)C12CC3CC(CC(C3)C1)C2,i,i,123*,i,i
c1ccc(Nc2nc(N3CCNCC3)nc(N3CCOCC3)n2)cc1,i,i,65*,i,i
CCCCN(CC)CCCNC(=O)c1cc2cc3ccc(C)cc3nc2o1,i,i,i,16*,i
O=C(NCCc1ccccn1)C(F)(F)C(F)(F)C(F)(F)C(F)(F)C(F)(F)C(F)F,i,i,128*,i,i
CNCCOc1ccc(Cl)c(Cl)c1,i,i,75*,40*,i
COc1ccc([N+](=O)[O-])cc1NCc1cccnc1,i,i,i,i,i
CCN(Cc1ccccc1)S(=O)(=O)c1ccc(C(=O)N(CCCN(C)C)c2nc3c(F)cccc3s2)cc1,i,i,112*,i,i
COc1cc(/C=N\NC(=O)c2cccnc2)ccc1OC(=O)c1ccccc1Cl,i,i,i,i,i
COc1ccc(-c2cc(C(F)(F)F)nc(N3CCN(C)CC3)n2)cc1,i,i,i,15*,i
O=C(COC(=O)CSc1ccc2ccccc2c1)NCc1ccc2c(c1)OCO2,i,i,i,i,i
CCN(CC)CCOC(=O)c1cccc2c1-c1ccccc1C2O (stereo not drawn),i,i,i,i,i
SMILES,TRPC6 act,TRPC6 inhibitor,TRPC4 act,TRPC4 potent,TRPC4 inh
Cc1cc(C(=O)CCC(=O)N(C)CC(=O)Nc2ccccc2Br)c(C)s1,i,i,i,i,i
N=C1SC(CC(=O)Nc2ccccc2[N+](=O)[O-])C(=O)N1c1ccccc1 (stereo not drawn),i,i,i,i,i
O=C(Cc1cccc2ccccc12)Nc1ccc(Br)cc1C(=O)O,i,i,i,i,-7*
COC(=O)C1=C(C)N(Cc2ccccc2)C(=O)N[C@H]1c1cccc(C(F)(F)F)c1,i,i,i,10*,i
Cc1ccc(Cl)cc1N1CCN(Cc2nc3ccsc3c(=O)[nH]2)CC1,i,i,i,28*,i
CC(Sc1ccc(Cl)cc1)C(=O)NCC(c1ccco1)N1CCCCC1 (stereo not drawn),i,i,i,i,i
Cc1[nH]n2c(=O)c3c(nc2c1-c1ccccc1)CCC3,i,i,i,i,-6*
CC(=O)C[C@H]1c2cc(F)ccc2S(=O)(=O)N1c1ccc(N(C)C)cc1,i,i,i,i,.
C=CCNC(=O)C1CC(=O)N(c2ccc(OCC(=O)Nc3c(C)cccc3C)cc2)C1 (stereo not drawn),i,i,i,i,i
O=C(N/N=C/c1ccco1)C1COc2ccccc2O1 (stereo not drawn),i,i,111*,i,i
Cc1ccccc1C(=O)NC1CC2CCC(C1)N2Cc1ccccc1 (stereo not drawn),i,i,i,i,-5*
O=C1NCN(c2ccccc2)C12CCN(CCCC(c1ccc(F)cc1)c1ccc(F)cc1)CC2,i,i,116*,i,i
COc1ccc(OC)c(CN2CCN(C(=O)CN3C(=O)NC4(CCCC4)C3=O)CC2)c1,i,i,i,i,i
O=C(NCc1ccco1)c1cnn2c1NC(c1ccc(Br)cc1)CC2C(F)(F)F (stereo not drawn),i,i,i,13*,i
O=C(Nc1ccc2c(c1)CCC2)c1cnc(Cl)c(Cl)c1,i,i,i,i,i
Cc1cc(Cl)cc(Cl)c1OCCN1CCCC1,i,i,i,i,i
CCCCN(CC)CCNC(=O)C1CCN(S(=O)(=O)c2cccc3nsnc23)CC1,i,i,i,i,i
OCC1(CCc2ccccc2)CCN(Cc2cc(F)ccc2-n2cccn2)CC1,i,i,82*,i,i
CN1C(=O)C(CC(=O)NCC2CCCCC2)SC1=Nc1ccccc1 (stereo not drawn),i,i,i,i,i
Cc1ccc(-c2nnn(CC(=O)N(CCCO)C(C(=O)NC3CCCC3)c3ccc(F)cc3)n2)o1 (stereo not drawn),i,i,i,i,i
O=C1CC(O)(C(F)(F)F)Oc2c1ccc1ccccc21 (stereo not drawn),i,i,142*,i,i
Cc1ccc(Sc2cc(C(=O)NCCN(C)C)c3ccccc3n2)cc1,i,i,203*,i,i
O=C1CCCN1c1ccc(C(=O)N(Cc2nnc(-c3ccc(Cl)cc3)o2)C2CC2)cc1,i,i,i,i,i
CC1(C)Cc2c(cnn2-c2ccccc2)C(NC(=O)c2ccc[n+]([O-])c2)C1 (stereo not drawn),i,i,i,i,i
